What was measured:
Salmonella typhimurium [1] = assay: Mutagenic activity in Salmonella Typhimurium TA100 assessed as number of revertants at 0.01 ug/plate in presence of Wistar rat S9 liver homogenate; type: toxicity, organism-based, Liver S9 fraction; conditions: salmonella enterica subsp. enterica serovar typhimurium
Outline: (§1)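 Salmonella/microsome plate test, with or without S9 from livers of male Wistar rats (~200 g). Strain markers and spontaneous revertant counts were routinely verified. Revertants are reported as mean ± standard error of triplicate plates. Strain-specific positive controls were used, with 2-aminoanthracene for all strains when S9 was present.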

Salmonella typhimurium [2] = assay: Mutagenic activity in Salmonella Typhimurium TA100 assessed as number of revertants at 10 ug/plate in absence of Wistar rat S9 liver homogenate; type: toxicity, organism-based; conditions: salmonella enterica subsp. enterica serovar typhimurium; outline: as §1
Salmonella typhimurium [3] = assay: Mutagenic activity in Salmonella Typhimurium TA98 assessed as number of revertants at 100 ug/plate in presence of Wistar rat S9 liver homogenate; type: toxicity, organism-based, Liver S9 fraction; conditions: salmonella enterica subsp. enterica serovar typhimurium
Outline: (§2)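 Salmonella/microsome plate test (Ames) in strain TA98, with genetic markers and spontaneous revertant counts verified routinely. Run with and without S9 mix, the S9 being liver postmitochondrial supernatant from male Wistar rats of about 200 g. Doses ran from 0.01 to 100 µg/plate. Revertants are the mean of triplicate plates with standard error. Positive controls were 0.5 µg 4-nitroquinoline-N-oxide without S9 and 15 µg 2-aminoanthracene with S9.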

Spodoptera littoralis [4] = assay: Antifeedant effect against Spodoptera littoralis L6 larvae assessed as relative consumption rate at 10 ug, po after 72 hrs; type: functional
Outline: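 Preweighed, newly emerged S. littoralis L6 larvae (20 per experiment) were orally cannulated with 10 µg in 2 µL DMSO; controls got solvent alone. Relative consumption and growth rates were calculated at 72 h on a dry-weight basis. Log-transformed weights were analysed by ANOVA with LSD tests.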

Spodoptera littoralis [5] = assay: Antifeedant effect against Spodoptera littoralis assessed as feeding reduction at 100 ug/cm2 relative to control; type: functional; set-up: scale not given: the % may be the effect or the level left
Outline: (§3)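 Choice test on leaf disks using adult L. decemlineata or newly emerged fifth-instar S. littoralis larvae. Five to 10 plates per treatment, three insects each. Uneaten leaf-disk area was measured by scanner. %FR = [1 − (treatment/control consumption)] × 100 per arena. Where FR exceeded 50%, EC50 was taken from linear regression of %FR on log dose.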

Salmonella typhimurium [6] = assay: Mutagenic activity in Salmonella Typhimurium TA100 assessed as number of revertants at 20 ug/plate in absence of Wistar rat S9 liver homogenate; type: toxicity, organism-based; conditions: salmonella enterica subsp. enterica serovar typhimurium; outline: as §1
Salmonella typhimurium [7] = assay: Mutagenic activity in Salmonella Typhimurium TA98 assessed as number of revertants at 10 ug/plate in absence of Wistar rat S9 liver homogenate; type: toxicity, organism-based; conditions: salmonella enterica subsp. enterica serovar typhimurium; outline: as §1
Salmonella typhimurium [8] = assay: Mutagenic activity in Salmonella Typhimurium TA98 assessed as number of revertants at 1 ug/plate in absence of Wistar rat S9 liver homogenate; type: toxicity, organism-based; conditions: salmonella enterica subsp. enterica serovar typhimurium; outline: as §1
Salmonella typhimurium [9] = assay: Mutagenic activity in Salmonella Typhimurium TA98 assessed as number of revertants at 50 ug/plate in presence of Wistar rat S9 liver homogenate; type: toxicity, organism-based, Liver S9 fraction; conditions: salmonella enterica subsp. enterica serovar typhimurium; outline: as §2
Salmonella typhimurium [10] = assay: Mutagenic activity in Salmonella Typhimurium TA100 assessed as number of revertants at 100 ug/plate in absence of Wistar rat S9 liver homogenate; type: toxicity, organism-based; conditions: salmonella enterica subsp. enterica serovar typhimurium; outline: as §1
Myzus persicae = assay: Insecticidal activity against Myzus persicae assessed as increase in mortality at 50 ug/cm2 observed daily for 4 days; type: functional, organism-based
Outline: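 No-choice test: 20 boxes, each with five same-age apterous adult M. persicae (100 insects). Nymphs produced in the first 48 h were separated from adults and kept in similarly treated boxes. Both were observed daily for 4 days for mortality. Analysed by contingency tables and LSD test.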

Salmonella typhimurium [11] = assay: Mutagenic activity in Salmonella Typhimurium TA98 assessed as number of revertants at 0.1 ug/plate in absence of Wistar rat S9 liver homogenate; type: toxicity, organism-based; conditions: salmonella enterica subsp. enterica serovar typhimurium; outline: as §1
Salmonella typhimurium [12] = assay: Mutagenic activity in Salmonella Typhimurium TA102 assessed as number of revertants at 20 ug/plate in absence of Wistar rat S9 liver homogenate; type: toxicity, organism-based; conditions: salmonella enterica subsp. enterica serovar typhimurium; outline: as §1
Salmonella typhimurium [13] = assay: Mutagenic activity in Salmonella Typhimurium TA100 assessed as number of revertants at 100 ug/plate in presence of Wistar rat S9 liver homogenate; type: toxicity, organism-based, Liver S9 fraction; conditions: salmonella enterica subsp. enterica serovar typhimurium; outline: as §1
Salmonella typhimurium [14] = assay: Mutagenic activity in Salmonella Typhimurium TA100 assessed as number of revertants at 10 ug/plate in presence of Wistar rat S9 liver homogenate; type: toxicity, organism-based, Liver S9 fraction; conditions: salmonella enterica subsp. enterica serovar typhimurium; outline: as §1
Salmonella typhimurium [15] = assay: Mutagenic activity in Salmonella Typhimurium TA102 assessed as number of revertants at 10 ug/plate in presence of Wistar rat S9 liver homogenate; type: toxicity, organism-based, Liver S9 fraction; conditions: salmonella enterica subsp. enterica serovar typhimurium; outline: as §1
Salmonella typhimurium [16] = assay: Mutagenic activity in Salmonella Typhimurium TA98 assessed as number of revertants at 0.01 ug/plate in presence of Wistar rat S9 liver homogenate; type: toxicity, organism-based, Liver S9 fraction; conditions: salmonella enterica subsp. enterica serovar typhimurium; outline: as §1
Salmonella typhimurium [17] = assay: Mutagenic activity in Salmonella Typhimurium TA98 assessed as number of revertants at 50 ug/plate in absence of Wistar rat S9 liver homogenate; type: toxicity, organism-based; conditions: salmonella enterica subsp. enterica serovar typhimurium; outline: as §2
Salmonella typhimurium [18] = assay: Mutagenic activity in Salmonella Typhimurium TA102 assessed as number of revertants at 20 ug/plate in presence of Wistar rat S9 liver homogenate; type: toxicity, organism-based, Liver S9 fraction; conditions: salmonella enterica subsp. enterica serovar typhimurium; outline: as §1
Salmonella typhimurium [19] = assay: Mutagenic activity in Salmonella Typhimurium TA102 assessed as number of revertants at 1 ug/plate in presence of Wistar rat S9 liver homogenate; type: toxicity, organism-based, Liver S9 fraction; conditions: salmonella enterica subsp. enterica serovar typhimurium; outline: as §1
Salmonella typhimurium [20] = assay: Mutagenic activity in Salmonella Typhimurium TA100 assessed as number of revertants at 50 ug/plate in presence of Wistar rat S9 liver homogenate; type: toxicity, organism-based, Liver S9 fraction; conditions: salmonella enterica subsp. enterica serovar typhimurium; outline: as §1
[21] = system: Leptinotarsa decemlineata; assay: Antifeedant effect against Leptinotarsa decemlineata assessed as feeding reduction at 10 ug/cm2; type: functional, organism-based; outline: as §3
Salmonella typhimurium [22] = assay: Mutagenic activity in Salmonella Typhimurium TA102 assessed as number of revertants at 100 ug/plate in presence of Wistar rat S9 liver homogenate; type: toxicity, organism-based, Liver S9 fraction; conditions: salmonella enterica subsp. enterica serovar typhimurium; outline: as §1
Salmonella typhimurium [23] = assay: Mutagenic activity in Salmonella Typhimurium TA102 assessed as number of revertants at 100 ug/plate in absence of Wistar rat S9 liver homogenate; type: toxicity, organism-based; conditions: salmonella enterica subsp. enterica serovar typhimurium; outline: as §1
Salmonella typhimurium [24] = assay: Mutagenic activity in Salmonella Typhimurium TA102 assessed as number of revertants at 50 ug/plate in absence of Wistar rat S9 liver homogenate; type: toxicity, organism-based; conditions: salmonella enterica subsp. enterica serovar typhimurium; outline: as §1

SMILES: CCCCCC[C@H](O)CCC[C@H](O)[C@H]1CC[C@H]([C@H]2CC[C@H]([C@H](O)CCCCCCCCCCCCC3=C[C@H](C)OC3=O)O2)O1 [SQUAMOCIN]
- Activity (Salmonella typhimurium [1]): 147
- Activity (Salmonella typhimurium [2]): 69
- Activity (Salmonella typhimurium [3]): 31
- Activity (Spodoptera littoralis [4]): 20.35 mg
- Activity (Spodoptera littoralis [5]): <40%
- Activity (Salmonella typhimurium [6]): 68
- Activity (Salmonella typhimurium [7]): 18
- Activity (Salmonella typhimurium [8]): 26
- Activity (Salmonella typhimurium [9]): 36
- Activity (Salmonella typhimurium [10]): 21
- Activity (Myzus persicae): Non-toxic
- Activity (Salmonella typhimurium [11]): 25
- Activity (Salmonella typhimurium [12]): 98
- Activity (Salmonella typhimurium [13]): 102
- Activity (Salmonella typhimurium [14]): 142
- Activity (Salmonella typhimurium [15]): 419
- Activity (Salmonella typhimurium [16]): 36
- Activity (Salmonella typhimurium [17]): 10
- Activity (Salmonella typhimurium [18]): 139
- Activity (Salmonella typhimurium [19]): 422
- Activity (Salmonella typhimurium [20]): 118
- Activity [21]: Toxic
- Activity (Salmonella typhimurium [22]): 88
- Activity (Salmonella typhimurium [23]): 80
- Activity (Salmonella typhimurium [24]): 93

From ChEMBL document CHEMBL1142626, “Insecticidal and mutagenic evaluation of two annonaceous acetogenins” (J Nat Prod, 2000)
